In ChEMBL document CHEMBL1135519, “Structure-activity relationships on phenylalanine-containing inhibitors of histone deacetylase: in vitro enzyme inhibition, induction of differentiation, and inhibition of proliferation in Friend leukemic cells” (J Med Chem, 2002):

Legend:
Histone deacetylase HD2 = biological target: T1, Histone deacetylase HD2 (Zea mays, UniProt Q94F81); assay: Inhibition of in vitro enzyme activity measured in a highly purified maize Histone deacetylase 2 preparation
T1 sequence (Q94F81 whole entry): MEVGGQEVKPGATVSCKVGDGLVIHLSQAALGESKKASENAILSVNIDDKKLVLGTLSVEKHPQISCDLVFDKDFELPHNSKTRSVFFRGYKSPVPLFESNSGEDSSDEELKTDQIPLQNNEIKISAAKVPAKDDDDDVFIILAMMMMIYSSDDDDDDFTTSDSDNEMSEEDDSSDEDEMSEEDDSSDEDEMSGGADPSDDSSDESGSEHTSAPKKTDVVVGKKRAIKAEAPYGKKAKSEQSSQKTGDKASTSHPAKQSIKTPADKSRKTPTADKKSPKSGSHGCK

Histone deacetylase = assay: Inhibition of in vitro enzyme activity measured in partially purified rat liver Histone deacetylase preparation; format: tissue-based
[1] = test system: Friend leukemia cell line; assay: Tested […] for the inhibition of proliferation of friend leukemic cells; format: functional; settings: Mus musculus
Outline: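 MEL DS19 murine erythroleukemia (Friend) cells, log phase, kept in DMEM with 10% FBS and penicillin/streptomycin at 37 °C in 5% CO2. Seeded at 4 × 10⁴ cells/well with serial compound dilutions; screened at 10 and 50 µM, then dose-response. DMSO at 0.1% in controls. Cells counted by Casy counter after 72 h. Proliferation given as percent of solvent control.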

SMILES | IC50 (Histone deacetylase HD2) [nM] | IC50 (Histone deacetylase) [nM] | IC50 [1] [nM]
O=C(CCCCCCC(=O)NO)NO [SUBEROHYDROXAMIC ACID] | 320 | 1150 | 
COC(=O)[C@H](Cc1c[nH]c2ccccc12)NC(=O)CCCCCCC(=O)NO | 120 | 320 | 13000
COC(=O)[C@H](Cc1ccc(OC)cc1)NC(=O)CCCCCCC(=O)NO | 250 | 800 | 11000
O=C(CCCCCCC(=O)N[C@@H](Cc1cccc2ccccc12)C(=O)NCCc1ccccc1)NO | 35 | 310 | 15000
COC(=O)[C@H](Cc1cccc2ccccc12)NC(=O)CCCCCCC(=O)NO | 360 | 130 | 22000
COC(=O)[C@@H](NC(=O)CCCCCCC(=O)NO)C(C)C | 900 | 380 | 6200
COC(=O)[C@H](Cc1cccs1)NC(=O)CCCCCCC(=O)NO | 700 | 410 | 5900
O=C(CCCCCCC(=O)N[C@@H](Cc1ccccc1)C(=O)NCCCc1ccccc1)NO | 380 | 1010 | 58000
COC(=O)[C@H](Cc1ccc([N+](=O)[O-])cc1)NC(=O)CCCCCCC(=O)NO | 850 | 1340 | 35000
CC(/C=C/C(=O)NO)=C\[C@@H](C)C(=O)c1ccc(N(C)C)cc1 [TRICHOSTATIN] |  |  | 40

More lines, now with the values ahead:

IC50 (Histone deacetylase HD2) [nM] | IC50 (Histone deacetylase) [nM] | IC50 [1] [nM] | SMILES
500 | 800 | 15000 | COC(=O)[C@H](Cc1ccccc1)NC(=O)CCCCCCC(=O)NO
1100 | 840 | 64000 | NC(=O)[C@H](Cc1ccccc1)NC(=O)CCCCCCC(=O)NO
330 | 260 | 72000 | O=C(CCCCCCC(=O)N[C@@H](Cc1ccccc1)C(=O)NCCc1ccccc1)NO
210 | 290 | 840 | COC(=O)[C@H](Cc1ccc(-c2ccccc2)cc1)NC(=O)CCCCCCC(=O)NO
 | 790 | 15000 | O=C(CCCCCCC(=O)N[C@@H](Cc1ccccc1)C(=O)Nc1ccccc1)NO
520 | 330 | > 100000 | O=C(CCCCCCC(=O)N[C@@H](Cc1ccccc1)C(=O)N1CCCC1)NO
750 | 1540 | > 100000 | O=C(CCCCCCC(=O)N[C@H](Cc1ccccc1)C(=O)O)NO
1000 |  | 990 | O=C(CCCCCCC(=O)Nc1ccccc1)NO [VORINOSTAT]
340 | 390 | 76000 | O=C(CCCCCCC(=O)N[C@H](Cc1ccccc1)C(=O)NCCc1ccccc1)NO
40 | 510 | 5200 | COC(=O)[C@H](Cc1ccc2ccccc2c1)NC(=O)CCCCCCC(=O)NO
140 | 460 | 69000 | O=C(CCCCCCC(=O)N[C@@H](Cc1ccccc1)C(=O)NCc1ccccc1)NO
760 | 880 | 28000 | COC(=O)[C@@H](Cc1ccccc1)NC(=O)CCCCCCC(=O)NO
